Experimental data from ChEMBL document CHEMBL1145787, “Synthesis and structure-activity relationship of N-substituted 4-arylsulfonylpiperidine-4-hydroxamic acids as novel, orally active matrix metalloproteinase inhibitors for the treatment of osteoarthritis” (J Med Chem, 2003).

Experiments:
[1] = In vivo inhibitory activity against Matrix metalloprotease enzyme by dialysis implant assay, value is relative to activity of CGS-27023 (61+/-3) at 25 mg/kg. po; format: functional
[2] = In vivo inhibition of Matrix metalloprotease enzyme by Sponge-wrapped cartilage assay, value is relative to activity of RS-130830 (23+/-3) at 10 mg/kg. po. bid; format: functional
[3] = molecular target: Matrix metalloproteinase-9 (Homo sapiens, UniProt P14780); assay: In vitro inhibitory activity against matrix metalloprotease-9.
Collagenase 3 = Collagenase 3 (Homo sapiens, UniProt P45452)
[4] = In vivo inhibitory activity against Matrix metalloprotease enzyme by dialysis implant assay, value is relative to activity of CGS-27023 (60+/-3) at 25 mg/kg. po; format: functional
[5] = molecular target: T1, Disintegrin and metalloproteinase domain-containing protein 17 (Homo sapiens, UniProt P78536); assay: Inhibition of Tumor necrosis factor alpha converting enzyme (TACE) at 10 uM
How it was run: (§1)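 Dose–response curves were not generated when inhibition was below 60% at 10 μM.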

[6] = In vivo inhibitory activity against Matrix metalloprotease enzyme by dialysis implant assay, value is relative to activity of CGS-27023 (42+/-2) at 25 mg/kg. po; format: functional
[7] = In vivo inhibition of Matrix metalloprotease enzyme by Sponge-wrapped cartilage assay, value is relative to activity of CGS-27023 (39+/-3) at 25 mg/kg. po. bid; format: functional
[8] = In vivo inhibitory activity against Matrix metalloprotease enzyme by dialysis implant assay, value is relative to activity of CGS-27023 (51+/-3) at 25 mg/kg. po; format: functional
[9] = In vivo inhibition of Matrix metalloprotease enzyme by Sponge-wrapped cartilage assay, value are relative to activity of CGS-27023 (33+/-2) at 25 mg/kg. po. bid; format: functional
[10] = In vivo inhibitory activity against Matrix metalloprotease enzyme by dialysis implant assay, value are relative to activity of CGS-27023 (64+/-3) at 25 mg/kg. po; format: functional
[11] = In vivo inhibition of Matrix metalloprotease enzyme by Sponge-wrapped cartilage assay, value are relative to activity of RS-130830 (27+/-3) at 10 mg/kg. po. bid; format: functional
[12] = In vivo inhibitory activity against Matrix metalloprotease enzyme by dialysis implant assay, value is relative to activity of CGS-27023 (64+/-2) at 25 mg/kg. po; format: functional
[13] = In vivo inhibition of Matrix metalloprotease enzyme by Sponge-wrapped cartilage assay, value is relative to activity of RS-130830 (27+/-3) at 10 mg/kg. po. bid; format: functional
[14] = In vivo inhibitory activity against Matrix metalloprotease enzyme by dialysis implant assay, value is relative to activity of CGS-27023 (68+/5-) at 25 mg/kg. po; format: functional
[15] = In vivo inhibitory activity against Matrix metalloprotease enzyme by dialysis implant assay, value is relative to activity of CGS-27023 (76+/-3) at 25 mg/kg. po; format: functional
[16] = In vivo inhibitory activity against Matrix metalloprotease enzyme by dialysis implant assay, value is relative to activity of CGS-27023 (60+/-2) at 25 mg/kg. po; format: functional
[17] = molecular target: T2, Interstitial collagenase (Homo sapiens) (UniProt P03956); assay: Inhibition of Matrix metalloprotease-1 at 10 uM; how it was run: as §1
T2 sequence (whole entry): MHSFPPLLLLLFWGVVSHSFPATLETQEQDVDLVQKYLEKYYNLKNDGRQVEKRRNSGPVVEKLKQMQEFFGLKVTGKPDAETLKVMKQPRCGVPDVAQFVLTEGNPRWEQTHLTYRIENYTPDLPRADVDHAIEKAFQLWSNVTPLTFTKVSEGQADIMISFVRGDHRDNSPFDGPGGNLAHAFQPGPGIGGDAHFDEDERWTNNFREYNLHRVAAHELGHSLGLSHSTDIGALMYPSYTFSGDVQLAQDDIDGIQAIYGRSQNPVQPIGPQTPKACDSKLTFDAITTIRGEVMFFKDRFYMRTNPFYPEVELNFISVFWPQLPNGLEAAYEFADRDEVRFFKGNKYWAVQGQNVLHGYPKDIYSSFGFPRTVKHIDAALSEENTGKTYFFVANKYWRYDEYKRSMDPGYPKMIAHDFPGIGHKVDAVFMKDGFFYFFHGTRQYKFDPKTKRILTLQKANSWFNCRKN

[18] = In vivo inhibitory activity against Matrix metalloprotease enzyme by dialysis implant assay, value is relative to activity of CGS-27023 (62+/-5) at 25 mg/kg. po; format: functional
Interstitial collagenase = molecular target: T3, Interstitial collagenase (Homo sapiens, UniProt P03956); assay: In vitro inhibitory activity against matrix metalloprotease-1
T3 sequence (P03956 whole entry): T2 sequence (whole entry)

[19] = molecular target: T1, Disintegrin and metalloproteinase domain-containing protein 17; assay: In vitro inhibitory activity against tumor necrosis factor alpha converting enzyme (TACE).

Matrix metalloproteinase-9, sequence (P14780 whole entry): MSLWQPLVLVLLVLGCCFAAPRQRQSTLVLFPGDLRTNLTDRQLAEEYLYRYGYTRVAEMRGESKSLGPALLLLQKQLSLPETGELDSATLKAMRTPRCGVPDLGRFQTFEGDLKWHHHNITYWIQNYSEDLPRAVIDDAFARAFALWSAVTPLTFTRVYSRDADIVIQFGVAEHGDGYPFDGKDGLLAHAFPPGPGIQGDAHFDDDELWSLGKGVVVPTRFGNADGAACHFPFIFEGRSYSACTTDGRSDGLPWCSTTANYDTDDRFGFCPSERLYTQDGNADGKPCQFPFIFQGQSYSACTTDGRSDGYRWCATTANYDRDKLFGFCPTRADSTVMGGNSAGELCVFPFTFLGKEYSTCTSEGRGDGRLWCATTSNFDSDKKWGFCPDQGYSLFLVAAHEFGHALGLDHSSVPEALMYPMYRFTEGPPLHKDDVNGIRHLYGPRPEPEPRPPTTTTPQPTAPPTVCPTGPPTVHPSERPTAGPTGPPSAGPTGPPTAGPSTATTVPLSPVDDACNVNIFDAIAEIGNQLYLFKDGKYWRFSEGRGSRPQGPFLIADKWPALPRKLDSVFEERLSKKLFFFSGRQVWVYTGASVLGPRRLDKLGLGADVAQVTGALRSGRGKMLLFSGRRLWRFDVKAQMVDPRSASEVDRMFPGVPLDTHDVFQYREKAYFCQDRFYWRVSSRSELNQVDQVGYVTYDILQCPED
T1 sequence (P78536 whole entry, the tested form may be a part): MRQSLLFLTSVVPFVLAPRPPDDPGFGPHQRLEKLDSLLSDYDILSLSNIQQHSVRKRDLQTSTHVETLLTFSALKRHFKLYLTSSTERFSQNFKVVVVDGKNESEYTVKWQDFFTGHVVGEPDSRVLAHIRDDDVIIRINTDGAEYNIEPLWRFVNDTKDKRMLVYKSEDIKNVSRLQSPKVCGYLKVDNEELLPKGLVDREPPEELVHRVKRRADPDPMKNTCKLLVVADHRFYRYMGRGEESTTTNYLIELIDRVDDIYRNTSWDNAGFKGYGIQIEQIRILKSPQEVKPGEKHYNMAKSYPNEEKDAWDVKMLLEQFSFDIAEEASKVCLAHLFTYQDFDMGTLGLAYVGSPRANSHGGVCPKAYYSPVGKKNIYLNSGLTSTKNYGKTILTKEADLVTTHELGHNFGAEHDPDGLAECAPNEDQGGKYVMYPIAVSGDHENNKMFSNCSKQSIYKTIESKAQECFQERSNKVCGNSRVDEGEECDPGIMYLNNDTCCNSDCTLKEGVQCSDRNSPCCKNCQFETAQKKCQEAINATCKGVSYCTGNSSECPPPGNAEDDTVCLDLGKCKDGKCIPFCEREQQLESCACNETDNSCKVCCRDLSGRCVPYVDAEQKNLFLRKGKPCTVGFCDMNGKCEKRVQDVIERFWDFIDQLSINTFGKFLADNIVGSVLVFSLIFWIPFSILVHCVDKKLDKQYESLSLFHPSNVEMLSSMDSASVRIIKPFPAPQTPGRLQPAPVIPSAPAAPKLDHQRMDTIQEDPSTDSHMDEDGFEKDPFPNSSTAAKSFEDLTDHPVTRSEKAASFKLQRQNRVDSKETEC

SMILES	IC50 [3]	IC50 (Collagenase 3)	inhibition [5]	further results
CCN1CCC(C(=O)NO)(S(=O)(=O)c2ccc(Oc3ccc(Cl)cc3)cc2)CC1	1 nM	1 nM	–	inhibition in vivo at 25 mg/kg [1]: 90%; inhibition in vivo at 10 mg/kg [2]: 75%
COc1ccc(S(=O)(=O)C2(C(=O)NO)CCN(CCCOc3ccccc3)CC2)cc1	–	4 nM	50%	inhibition in vivo at 25 mg/kg [4]: 28%
COc1ccc(S(=O)(=O)C2(C(=O)NO)CCN(Cc3ccc(OCCN4CCCCC4)cc3)CC2)cc1	3 nM	3 nM	–	inhibition in vivo at 25 mg/kg [6]: 53%; inhibition in vivo at 25 mg/kg [7]: 56%
COc1ccc(S(=O)(=O)C2(C(=O)NO)CCN(Cc3ccc4ccccc4c3)CC2)cc1	–	–	–	inhibition in vivo at 25 mg/kg [8]: 62%; inhibition in vivo at 25 mg/kg [9]: 14%
CC(C)CCOc1ccc(S(=O)(=O)C2(C(=O)NO)CCN(Cc3ccccc3)CC2)cc1	4 nM	2 nM	–	inhibition in vivo at 25 mg/kg [10]: 80%; inhibition in vivo at 10 mg/kg [11]: 34%
COc1ccc(S(=O)(=O)C2(C(=O)NO)CCN(Cc3ccc(Cl)c(Cl)c3)CC2)cc1	6 nM	2 nM	–	inhibition in vivo at 25 mg/kg [8]: 47%
CCCCOc1ccc(S(=O)(=O)C2(C(=O)NO)CCN(CC)CC2)cc1	–	2 nM	51%	inhibition in vivo at 25 mg/kg [12]: 64%; inhibition in vivo at 10 mg/kg [13]: 34%
COc1ccc(S(=O)(=O)C2(C(=O)NO)CCN(CC=C(C)C)CC2)cc1	–	–	49%	inhibition in vivo at 25 mg/kg [14]: 57%
COc1ccc(S(=O)(=O)C2(C(=O)NO)CCN(Cc3ccc(F)cc3)CC2)cc1	16 nM	2 nM	–	inhibition in vivo at 25 mg/kg [15]: 83%
COc1ccc(S(=O)(=O)C2(C(=O)NO)CCN(Cc3cccc(OC)c3)CC2)cc1	9 nM	–	–	inhibition in vivo at 25 mg/kg [16]: 70%
CCCCN1CCC(C(=O)NO)(S(=O)(=O)c2ccc(OC)cc2)CC1	–	–	15%	inhibition in vivo at 25 mg/kg [15]: 56%; inhibition [17]: 56%
COc1ccc(S(=O)(=O)C2(C(=O)NO)CCN(Cc3ccc(Br)cc3)CC2)cc1	10 nM	2 nM	71%	inhibition in vivo at 25 mg/kg [8]: 51%
COc1ccc(CCN2CCC(C(=O)NO)(S(=O)(=O)c3ccc(OC)cc3)CC2)cc1	–	2 nM	53%	inhibition in vivo at 25 mg/kg [18]: 48%
COc1ccc(S(=O)(=O)C2(C(=O)NO)CCN(Cc3ccc(-c4ccccc4)cc3)CC2)cc1	13 nM	3 nM	–	inhibition in vivo at 25 mg/kg [14]: 29%; IC50 (Interstitial collagenase): 1330 nM; IC50 [19]: 610 nM
